From ChEMBL document CHEMBL3774372, “Design, physico-chemical properties and biological evaluation of some new N-[(phenoxy)alkyl]- and N-{2-[2-(phenoxy)ethoxy]ethyl}aminoalkanols as anticonvulsant agents” (Bioorg Med Chem, 2016)
Calls of active or inactive are those of the source. No cut-off for these calls is given here.

Key:
Rattus norvegicus [1] = experiment: Anticonvulsant activity in pilocarpine-induced status epilepticus Sprague-Dawley rat model at 100 mg/kg, ip after 0.5 hrs during post stage 3 seizure; assay type: functional, organism-based
In short: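 Rats given pilocarpine 50 mg/kg ip and observed to first convulsive seizure (Racine stage 3–5, time zero); test drug then given ip in 0.5% methylcellulose. Efficacy = halting further stage 3–5 convulsive seizures; scored protected/tested, time after first stage 3 seizure.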

Rattus norvegicus [2] = experiment: Anticonvulsant activity in pilocarpine-induced status epilepticus Sprague-Dawley rat model at 30 mg/kg, ip after […] during post stage 3 seizure; assay type: functional, organism-based
[3] = Tmax in CD1 mouse brain at 1 mg/kg, iv measured up to 240 mins by LC/ESI-MS/MS analysis; assay type: ADME, organism-based
[4] = Ratio of drug level in brain to plasma in CD1 mouse at 12.92 mg/kg, ig administered as single dose measured after 15 mins by LC/ESI-MS/MS analysis; assay type: ADME, organism-based; details: brain and plasma, po, read-out: BPR
Vibrio harveyi [5] = experiment: Mutagenicity in Vibrio harveyi BB7M assessed as number of colonies after 48 hrs (reference value: 13 to 14 no_unit); assay type: ADME, organism-based; details: in vivo
In short: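 Vibrio harveyi mutagenicity test: test compound was added to exponentially growing cultures (A600 = 0.1, 30 °C) and grown to OD600 0.3–0.4. Then 5 × 10^6 cells were plated on BOSS agar with neomycin (final 100 µg/mL) and incubated 48 h at 30 °C. Neomycin-resistant colonies were counted. Triplicate; controls were water, DMSO and NQNO 40 ng/mL.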

Mus musculus [6] = experiment: Neurotoxicity in mouse at 30 mg/kg, ip after 0.5 hrs by rotarod test; assay type: toxicity, organism-based; details: in vivo
In short: (§1)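 Mice were dosed ip with compound suspended in 0.5% methylcellulose. Rotarod: a 1 in. knurled rod turning at 6 rpm. Neurotoxicity was scored as failure to stay on the rod for at least 1 min in each of three trials. Results are given as the number of animals affected out of the number tested.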

[7] = Tmax in CD1 mouse brain at 12.92 mg/kg, ip measured up to 240 mins by LC/ESI-MS/MS analysis; assay type: ADME, organism-based
[8] = Cmax in CD1 mouse brain at 12.92 mg/kg, ip measured up to 240 mins by LC/ESI-MS/MS analysis; assay type: ADME, organism-based; design: dose 12.92 mg/kg, route intraperitoneal
in vitro = details: mouse, liver microsomes
hERG (KCNH2) = hERG (KCNH2) (Homo sapiens, UniProt Q12809); experiment: Displacement of [3H]astemizole from human recombinant ERG expressed in HEK293 cells at 10^-4 M; assay type: cell-based; details: HEK293 cells that express human recombinant ERG, probe [3H]astemizole
Chain of hERG (KCNH2) (Q12809 whole entry): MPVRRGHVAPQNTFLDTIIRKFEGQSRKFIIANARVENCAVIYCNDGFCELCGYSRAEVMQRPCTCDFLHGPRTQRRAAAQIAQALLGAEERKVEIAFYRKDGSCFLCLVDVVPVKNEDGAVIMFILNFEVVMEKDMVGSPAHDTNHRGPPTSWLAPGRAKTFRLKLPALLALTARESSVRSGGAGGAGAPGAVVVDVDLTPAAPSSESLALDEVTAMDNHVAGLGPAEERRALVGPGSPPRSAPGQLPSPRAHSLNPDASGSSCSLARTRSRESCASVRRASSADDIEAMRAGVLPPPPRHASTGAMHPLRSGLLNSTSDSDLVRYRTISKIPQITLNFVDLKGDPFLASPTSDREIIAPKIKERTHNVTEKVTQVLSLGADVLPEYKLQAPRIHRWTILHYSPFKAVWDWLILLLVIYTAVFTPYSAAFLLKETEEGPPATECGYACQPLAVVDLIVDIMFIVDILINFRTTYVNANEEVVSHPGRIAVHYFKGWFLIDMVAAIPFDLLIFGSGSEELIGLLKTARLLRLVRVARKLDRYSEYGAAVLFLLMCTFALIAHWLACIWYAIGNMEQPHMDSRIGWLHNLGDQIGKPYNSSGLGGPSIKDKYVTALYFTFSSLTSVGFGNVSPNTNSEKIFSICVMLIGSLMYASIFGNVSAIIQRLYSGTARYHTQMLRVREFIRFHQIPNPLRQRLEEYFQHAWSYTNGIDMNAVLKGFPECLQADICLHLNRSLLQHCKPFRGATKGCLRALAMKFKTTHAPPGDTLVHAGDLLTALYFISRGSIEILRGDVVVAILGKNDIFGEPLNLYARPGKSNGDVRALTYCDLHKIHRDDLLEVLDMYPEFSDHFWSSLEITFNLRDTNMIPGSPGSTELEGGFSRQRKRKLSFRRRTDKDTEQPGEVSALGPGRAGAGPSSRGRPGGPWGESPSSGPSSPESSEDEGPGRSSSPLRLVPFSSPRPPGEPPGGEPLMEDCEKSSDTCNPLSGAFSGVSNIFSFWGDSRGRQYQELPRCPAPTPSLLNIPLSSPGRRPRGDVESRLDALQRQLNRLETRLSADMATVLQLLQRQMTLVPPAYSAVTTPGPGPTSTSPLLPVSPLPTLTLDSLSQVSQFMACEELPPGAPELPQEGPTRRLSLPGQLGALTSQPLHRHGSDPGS

[9] = Ratio of drug level in brain to plasma in CD1 mouse at 1 mg/kg, iv administered as single dose measured after 240 mins by LC/ESI-MS/MS analysis; assay type: ADME, organism-based; details: brain and plasma, read-out: BPR
[10] = AUC (0 to infinity) in CD1 mouse brain at 12.92 mg/kg, ip measured up to 240 mins by LC/ESI-MS/MS analysis; assay type: ADME, organism-based; design: dose 12.92 mg/kg, route intraperitoneal, time infinity
Mus musculus [11] = experiment: Half life in CD1 mouse plasma at 12.92 mg/kg, ip measured up to 240 mins by LC/ESI-MS/MS analysis; assay type: ADME, organism-based; details: in vivo, 4 h
Mus musculus [12] = experiment: AUMC (0 to infinity) in CD1 mouse plasma at 12.92 mg/kg, ig measured up to 240 mins by LC/ESI-MS/MS analysis; assay type: ADME, organism-based; details: in vivo, po, 4 h
[13] = MRT in CD1 mouse brain at 12.92 mg/kg, ig measured up to 240 mins by LC/ESI-MS/MS analysis; assay type: ADME, organism-based; details: po
[14] = MRT in CD1 mouse plasma at 12.92 mg/kg, ig measured up to 240 mins by LC/ESI-MS/MS analysis; assay type: ADME, organism-based; details: po
Mus musculus [15] = experiment: Neurotoxicity in mouse at 300 mg/kg, ip after 0.5 hrs by rotarod test; assay type: toxicity, organism-based; details: in vivo; in short: as §1
Mus musculus [16] = experiment: Initial plasma concentration in CD1 mouse at 1 mg/kg, iv measured up to 240 mins by LC/ESI-MS/MS; assay type: ADME, organism-based; details: in vivo, 4 h
[17] = Tmax in CD1 mouse brain at 12.92 mg/kg, ig measured up to 240 mins by LC/ESI-MS/MS analysis; assay type: ADME, organism-based; details: po
[18] = Absolute bioavailability in CD1 mouse plasma at 12.92 mg/kg, ip measured up to 240 mins by LC/ESI-MS/MS analysis; assay type: ADME, organism-based
Mus musculus [19] = experiment: Anticonvulsant activity in ip dosed mouse assessed as protection against maximal electric shock-induced seizures measured after […]; assay type: functional
Mus musculus [20] = experiment: AUMC (0 to infinity) in CD1 mouse plasma at 12.92 mg/kg, ip measured up to 240 mins by LC/ESI-MS/MS analysis; assay type: ADME, organism-based; details: in vivo, 4 h
[21] = Ratio of drug level in brain to plasma in CD1 mouse at 12.92 mg/kg, ip administered as single dose measured after 15 mins by LC/ESI-MS/MS analysis; assay type: ADME, organism-based; details: brain and plasma, read-out: BPR
Vibrio harveyi [22] = experiment: Antimutagenic activity against Vibrio harveyi BB7X assessed as inhibition of NQNO-induced mutagenicity after 48 hrs; assay type: functional
In short: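 V. harveyi cultures grown exponentially to A600 0.1 at 30 °C, exposed to test compound for 15 min, then to NQNO, and grown on to A600 0.3–0.4. 5 × 10⁶ cells plated on BOSS agar with neomycin (100, final). Neomycin-resistant colonies counted after 48 h at 30 °C. Result given as % inhibition of NQNO mutagenicity; three independent repeats.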

Rattus norvegicus [23] = experiment: Anticonvulsant activity in rat assessed as protection against maximal electric shock-induced seizures at 30 mg/kg, ip measured after 4 hrs; assay type: functional, organism-based
In short: (§2)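 Rats dosed ip or orally as 0.5% methylcellulose suspension; maximal electroshock at listed time. Protection = abolition of hindlimb tonic extension; 4 rats per group, scored protected/tested.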

Rattus norvegicus [24] = experiment: Anticonvulsant activity in rat assessed as protection against maximal electric shock-induced seizures at 30 mg/kg, ip measured after 0.5 hrs; assay type: functional, organism-based; in short: as §2

Structure (SMILES): Cc1cccc(C)c1OCCOCCN[C@H](C)CO
- Activity (Rattus norvegicus [1]): inactive
- Activity (Rattus norvegicus [2]): inactive

Structure (SMILES): Cc1cccc(C)c1OCCOCCN[C@H](C)CO.Cl
- Tmax [3]: 5 min
- Kp at […] [4]: 2.67
- Activity (Vibrio harveyi [5]): 22
- Activity (Mus musculus [6]): Non-toxic
- Tmax [7]: 15 min
- Cmax [8]: 2360 ng/mL
- microsomal CLint at 20 µM (in vitro): 47 µL/min/mg
- inhibition at 100 µM (hERG (KCNH2)): 3.6%
- Kp at 4 h [9]: 2.98
- AUC(0-inf) [10]: 2160 ng·h/mL
- t1/2 (Mus musculus [11]): 77.2 min
- AUMC (Mus musculus [12]): 266 ng·h²/mL
- MRT [13]: 73.8 min
- MRT [14]: 40.3 min
- Activity (Mus musculus [15]): Toxic
- C0 (Mus musculus [16]): 2200 ng/mL
- Tmax [17]: 5 min
- bioavailability [18]: 6.78%
- ED50 (Mus musculus [19]): 12.9 mg/kg
- AUMC (Mus musculus [20]): 1280 ng·h²/mL
- Kp at […] [21]: 2.55
- inhibition (INH) (Vibrio harveyi [22]): 7%

Structure (SMILES): Cc1cccc(C)c1OCCOCCN[C@@H](C)CO
- Activity (Rattus norvegicus [23]): inactive
- Activity (Rattus norvegicus [24]): Active
